Measurements: ChEMBL document CHEMBL4196017, “Design, synthesis and identification of silicon-containing HCV NS5A inhibitors with pan-genotype activity” (Eur J Med Chem, 2018)

Key:
[1] = Cytotoxicity against HUVEC assessed as growth inhibition at 50 uM relative to control; format: cell-based; conditions: human, read-out: GI
In short: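 HUVEC from healthy donors exposed to compound at 50 µM; percent inhibition reported as mean of n = 3.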

hERG (KCNH2) = hERG (KCNH2) (Homo sapiens, UniProt Q12809); test: Inhibition of human ERG assessed as reduction in peak tail current at 3 uM at holding potential of -80 mV by patch clamp method relative to control
Sequence of hERG (KCNH2) (Q12809 whole entry): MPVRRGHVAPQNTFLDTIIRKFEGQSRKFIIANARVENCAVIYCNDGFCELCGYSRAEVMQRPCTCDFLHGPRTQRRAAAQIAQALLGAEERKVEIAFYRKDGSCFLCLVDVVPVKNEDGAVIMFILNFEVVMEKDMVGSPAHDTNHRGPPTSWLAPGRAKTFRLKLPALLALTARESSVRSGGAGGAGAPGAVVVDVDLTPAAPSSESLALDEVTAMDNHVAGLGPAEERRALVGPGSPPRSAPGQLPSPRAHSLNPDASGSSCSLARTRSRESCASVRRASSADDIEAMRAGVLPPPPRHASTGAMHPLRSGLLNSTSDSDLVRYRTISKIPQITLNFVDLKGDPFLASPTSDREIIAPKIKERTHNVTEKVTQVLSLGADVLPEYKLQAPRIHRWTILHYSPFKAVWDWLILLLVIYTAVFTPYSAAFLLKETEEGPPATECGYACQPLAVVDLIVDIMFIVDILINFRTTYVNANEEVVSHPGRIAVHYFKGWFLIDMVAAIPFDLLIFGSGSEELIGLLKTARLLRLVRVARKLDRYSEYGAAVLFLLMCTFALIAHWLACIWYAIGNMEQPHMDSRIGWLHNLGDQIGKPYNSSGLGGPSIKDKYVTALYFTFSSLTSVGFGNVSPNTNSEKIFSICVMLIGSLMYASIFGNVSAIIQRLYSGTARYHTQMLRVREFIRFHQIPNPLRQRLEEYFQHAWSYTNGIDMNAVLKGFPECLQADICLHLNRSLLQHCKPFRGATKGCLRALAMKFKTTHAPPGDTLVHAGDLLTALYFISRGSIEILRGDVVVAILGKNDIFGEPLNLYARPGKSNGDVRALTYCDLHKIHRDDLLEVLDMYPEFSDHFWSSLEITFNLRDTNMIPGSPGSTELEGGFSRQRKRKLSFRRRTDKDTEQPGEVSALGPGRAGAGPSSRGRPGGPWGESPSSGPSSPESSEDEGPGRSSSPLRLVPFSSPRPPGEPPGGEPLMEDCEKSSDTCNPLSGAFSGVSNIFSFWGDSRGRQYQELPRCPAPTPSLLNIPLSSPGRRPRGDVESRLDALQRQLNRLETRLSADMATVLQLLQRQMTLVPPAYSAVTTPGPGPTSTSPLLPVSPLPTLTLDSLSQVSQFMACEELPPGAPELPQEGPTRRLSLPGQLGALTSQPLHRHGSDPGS
In short: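 Whole-cell patch clamp, room temperature; hold -80 mV, 2 s +50 mV depolarization then 3 s -50 mV repolarization every 30 s; peak tail current referenced to initial 50 ms step to -50 mV; 3 min vehicle stabilization, then test solution until stable (<5% over ~5 sweeps) or 6 min max; mean ± SD, n = 3.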

Cytochrome P450 2A6 = biological target: T1, Cytochrome P450 2A6 (Homo sapiens, UniProt P11509); test: Inhibition of CYP2A6 in human liver microsomes at 1 to 10 uM using coumarin as substrate preincubated for 5 mins followed by NADPH addition measured after 30 mins by UPLC-MS/MS analysis relative to control; format: ADME; conditions: 0.5 h
T1 sequence (P11509 whole entry): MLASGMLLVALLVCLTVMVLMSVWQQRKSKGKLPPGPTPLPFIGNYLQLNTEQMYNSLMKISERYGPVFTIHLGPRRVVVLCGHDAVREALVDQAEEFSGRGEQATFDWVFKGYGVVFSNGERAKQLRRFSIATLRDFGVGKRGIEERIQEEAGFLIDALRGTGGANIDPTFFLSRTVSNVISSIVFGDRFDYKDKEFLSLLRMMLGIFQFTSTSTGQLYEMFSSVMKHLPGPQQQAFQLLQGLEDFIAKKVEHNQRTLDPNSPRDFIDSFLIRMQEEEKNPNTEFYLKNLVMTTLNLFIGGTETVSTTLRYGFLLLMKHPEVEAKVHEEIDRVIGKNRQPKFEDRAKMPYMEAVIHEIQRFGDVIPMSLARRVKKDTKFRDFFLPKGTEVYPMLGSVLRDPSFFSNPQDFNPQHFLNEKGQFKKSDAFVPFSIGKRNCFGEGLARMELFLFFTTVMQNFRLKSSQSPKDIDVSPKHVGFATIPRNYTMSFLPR

[2] = Tmax in beagle dog at 2 mg/kg, po administered as single dose by UPLC-MS/MS analysis; format: ADME, organism-based, Canis lupus familiaris; conditions: in vivo
[3] = Metabolic stability in mouse liver microsomes assessed as parent compound remaining at 0.2 uM preincubated for 5 mins followed by NADPH addition measured up to 60 mins by UPLC-MS/MS analysis; format: ADME, microsome; conditions: read-out: Stability
In short: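 Pooled mouse, rat or human liver microsomes 0.2 mg/mL with 1 mM NADPH, 5 mM MgCl2, 100 mM potassium phosphate pH 7.4 and 0.2 µM compound; 5-min preincubation at 37 °C, NADPH start, sampled at 5, 15, 30, 60 min; ice-cold acetonitrile stop; UPLC-MS/MS; percent parent remaining at 60 min.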

[4] = Ratio of drug uptake in Sprague-Dawley rat liver to plasma at 10 mg/kg, ig administered as single dose measured after 8 hrs by UPLC-MS/MS analysis; format: ADME, organism-based; conditions: po
Cytochrome P450 2C9 = Cytochrome P450 2C9 (Homo sapiens, UniProt P11712); test: Inhibition of CYP2C9 in human liver microsomes at 1 to 10 uM using tolbutamide as substrate preincubated for 5 mins followed by NADPH addition measured after 30 mins by UPLC-MS/MS analysis relative to control; format: ADME; conditions: 0.5 h
Sequence of Cytochrome P450 2C9 (P11712 whole entry): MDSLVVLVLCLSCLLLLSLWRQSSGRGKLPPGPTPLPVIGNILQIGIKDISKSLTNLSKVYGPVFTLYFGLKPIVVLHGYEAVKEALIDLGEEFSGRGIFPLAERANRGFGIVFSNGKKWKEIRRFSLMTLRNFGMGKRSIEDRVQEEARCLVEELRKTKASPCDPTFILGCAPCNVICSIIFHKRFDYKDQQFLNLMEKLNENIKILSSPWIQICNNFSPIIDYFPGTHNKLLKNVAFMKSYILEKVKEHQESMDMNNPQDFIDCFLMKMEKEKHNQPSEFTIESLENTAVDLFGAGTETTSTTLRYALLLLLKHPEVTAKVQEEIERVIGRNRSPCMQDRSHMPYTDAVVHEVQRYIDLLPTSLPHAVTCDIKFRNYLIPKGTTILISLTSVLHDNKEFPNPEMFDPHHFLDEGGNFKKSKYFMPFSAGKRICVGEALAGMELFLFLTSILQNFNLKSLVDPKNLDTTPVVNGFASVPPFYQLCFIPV

[5] = Ratio of drug uptake in Sprague-Dawley rat liver to plasma at 10 mg/kg, ig administered as single dose measured after 0.5 hrs by UPLC-MS/MS analysis; format: ADME, organism-based; conditions: po
[6] = Half life in beagle dog at 2 mg/kg, po administered as single dose by UPLC-MS/MS analysis; format: ADME, organism-based, Canis lupus familiaris; conditions: in vivo
[7] = Ratio of drug uptake in Sprague-Dawley rat liver to plasma at 10 mg/kg, ig administered as single dose measured after 2 hrs by UPLC-MS/MS analysis; format: ADME, organism-based; conditions: po
[8] = Protein binding in rat plasma at 10 uM after 6 hrs by UPLC-MS/MS based equilibrium dialysis method; format: ADME, cell-free; conditions: read-out: PPB (converted)
In short: (§1)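 Equilibrium dialysis: plasma (pH 7.4) preincubated 15 min at 37 °C, spiked with compound at 1 or 10 µM (0.5% DMSO final); dialysed against 100 mM phosphate buffer pH 7.4, 6 h at 37 °C, 100 rpm; donor and receiver samples analysed by UPLC-MS/MS.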

[9] = Cmax in mouse at 10 mg/kg, ig administered as single dose by UPLC-MS/MS analysis; format: ADME, organism-based; set-up: dose 10 mg/kg, route intragastric; conditions: in vivo, po
In short: (§2)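 Adult male mice (12 h light-dark, 22 °C, 55% humidity) fasted 12 h with free water, then given a single 10 mg/kg intragastric dose; plasma concentrations by UPLC-MS/MS; PK parameters calculated by software.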

[10] = Protein binding in rat plasma at 1 uM after 6 hrs by UPLC-MS/MS based equilibrium dialysis method; format: ADME, cell-free; conditions: read-out: PPB (converted); in short: as §1
Cytochrome P450 2C19 = Cytochrome P450 2C19 (Homo sapiens, UniProt P33261); test: Inhibition of CYP2C19 in human liver microsomes at 1 to 10 uM using (S)-mephenytoin as substrate preincubated for 5 mins followed by NADPH addition measured after 30 mins by UPLC-MS/MS analysis relative to control; format: ADME; conditions: 0.5 h
Sequence of Cytochrome P450 2C19 (P33261 whole entry): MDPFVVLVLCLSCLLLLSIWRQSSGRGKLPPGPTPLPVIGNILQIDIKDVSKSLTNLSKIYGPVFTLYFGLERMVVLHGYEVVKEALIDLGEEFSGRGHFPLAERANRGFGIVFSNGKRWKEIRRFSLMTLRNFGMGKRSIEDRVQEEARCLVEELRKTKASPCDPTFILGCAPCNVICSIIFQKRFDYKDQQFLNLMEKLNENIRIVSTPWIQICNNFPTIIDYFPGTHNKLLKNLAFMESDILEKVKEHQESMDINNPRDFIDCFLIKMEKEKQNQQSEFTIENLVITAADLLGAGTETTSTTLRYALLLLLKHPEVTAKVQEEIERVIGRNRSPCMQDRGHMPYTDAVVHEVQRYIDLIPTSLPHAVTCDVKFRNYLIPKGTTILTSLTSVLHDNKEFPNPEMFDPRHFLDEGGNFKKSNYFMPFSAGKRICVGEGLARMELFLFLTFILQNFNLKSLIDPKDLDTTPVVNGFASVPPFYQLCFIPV

[11] = Tmax in mouse at 10 mg/kg, ig administered as single dose by UPLC-MS/MS analysis; format: ADME, organism-based; conditions: in vivo, po; in short: as §2
[12] = Protein binding in mouse plasma at 10 uM after 6 hrs by UPLC-MS/MS based equilibrium dialysis method; format: ADME, cell-free; conditions: read-out: PPB (converted); in short: as §1
[13] = AUC (0 to t) in beagle dog at 2 mg/kg, po administered as single dose by UPLC-MS/MS analysis; format: ADME, organism-based, Canis lupus familiaris; conditions: in vivo
[14] = Apparent permeability from apical to basolateral side in human Caco2 cells after 90 mins by UPLC-MS/MS analysis; format: ADME, cell-based; conditions: Caco-2
In short: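 Caco-2 cells on Transwell inserts grown 21-23 days to TEER ≥200 Ω cm²; rinsed with warm HBSS, preincubated 30 min at 37 °C in 2% BSA with or without inhibitor; compound in 2% BSA added apical or basolateral, 90 min at 37 °C; receiver sampled, UPLC-MS/MS; duplicate; Papp calculated.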

[15] = Protein binding in human plasma at 1 uM after 6 hrs by UPLC-MS/MS based equilibrium dialysis method; format: ADME, cell-free; conditions: read-out: PPB (converted); in short: as §1
[16] = Half life in mouse at 10 mg/kg, ig administered as single dose by UPLC-MS/MS analysis; format: ADME, organism-based; conditions: in vivo, po; in short: as §2
[17] = Ratio of drug uptake in Sprague-Dawley rat liver to plasma at 10 mg/kg, ig administered as single dose measured after 24 hrs by UPLC-MS/MS analysis; format: ADME, organism-based; conditions: po
Mus musculus = test: Toxicity in ICR mouse assessed as serum creatine kinase level at 150 mg/kg, po administered via gavage once daily for 14 days (reference value: 705.78 +/- 330.84 U/L); format: organism-based; conditions: in vivo, 336 h

## COC(=O)N[C@H](C(=O)N1CCC[C@H]1C(=O)Nc1ccc([C@@H]2CC[C@@H](c3ccc(NC(=O)[C@@H]4CCCN4C(=O)[C@@H](NC(=O)OC)C(C)C)cc3)N2c2ccc(C(C)(C)C)cc2)cc1)C(C)C [OMBITASVIR]
[1]
  inhibition at 50 µM: 11.8%
hERG (KCNH2)
  inhibition at 3 µM: 1.1%
Cytochrome P450 2A6
  inhibition (INH): Not Active
[2]
  Tmax: 8.3 h
[3]
  remaining at 1 h, 0.2 µM: 88.7%
[4]
  Kp at 8 h: 33.5
Cytochrome P450 2C9
  inhibition (INH): Not Active
[5]
  Kp at 0.5 h: 43.4
[6]
  half-life: 11.1 h
[7]
  Kp at 2 h: 24.6
[8]
  fraction unbound at 6 h, 10 µM: 1e-05
[9]
  Cmax: 583 ng/mL
[10]
  fraction unbound at 6 h, 1 µM: 2e-05
Cytochrome P450 2C19
  inhibition (INH): Not Active
[11]
  Tmax: 3 h
[12]
  fraction unbound at 6 h, 10 µM: 1e-05
[13]
  AUC(0-t): 188 ng·h/mL
[14]
  Papp A→B at 1.5 h: 0.08 ×10⁻⁶ cm/s
[15]
  fraction unbound at 6 h, 1 µM: 3e-05
[16]
  half-life: 7.7 h
[17]
  Kp at 24 h: 22.3

## CC[Si](CC)(CC)c1ccc(N2[C@H](c3ccc(NC(=O)[C@@H]4CCCN4C(=O)[C@@H](NC(=O)OC)C(C)C)cc3)CC[C@H]2c2ccc(NC(=O)[C@@H]3CCCN3C(=O)[C@@H](NC(=O)OC)C(C)C)cc2)cc1
[1]
  inhibition at 50 µM: 16.6%
hERG (KCNH2)
  inhibition at 3 µM: 6.9%
Cytochrome P450 2A6
  inhibition (INH): Not Active
[2]
  Tmax: 10.5 h
[3]
  remaining at 1 h, 0.2 µM: 92.7%
[4]
  Kp at 8 h: 52.9
Cytochrome P450 2C9
  inhibition (INH): Not Active
[5]
  Kp at 0.5 h: 7.22
[6]
  half-life: 12.7 h
[7]
  Kp at 2 h: 28.1
[8]
  fraction unbound at 6 h, 10 µM: 0.00017
[9]
  Cmax: 198 ng/mL
[10]
  fraction unbound at 6 h, 1 µM: 9e-05
Cytochrome P450 2C19
  inhibition (INH): Not Active
Mus musculus
  Activity: 953.3 U/L
[11]
  Tmax: 3 h
[12]
  fraction unbound at 6 h, 10 µM: 0.00011
[13]
  AUC(0-t): 605 ng·h/mL
[14]
  Papp A→B at 1.5 h: 0.07 ×10⁻⁶ cm/s
[15]
  fraction unbound at 6 h, 1 µM: 8e-05
[16]
  half-life: 22.5 h
[17]
  Kp at 24 h: 31.9
